pIC50: −log10 of the molar value.
Experiments:
[1] = tested on: HepG2 human hepatoma cells; assay: Cytotoxic assay, HepG2 cell viability; assay type: cell-based; conditions: concentrations as high as 50 μg/mL
Summary of the method: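 HepG2 cells kept in DMEM with 10% FBS and 1% antibiotic–antimycotic at 37 °C, 5% CO2. Test compound in DMSO added in triplicate to 15 000 cells per well, 0 to 50 μg/mL, final DMSO 1%. Incubated 2 days at 37 °C, then viability read by CellTiter-Glo luminescence. Standard inhibition dose–response fit gave IC50, averaged from two independent experiments.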

Bacillus subtilis 3610 = assay: Antibiotic assay; assay type: cell-based; conditions: concentrations as high as 50 μg/mL
[2] = tested on: liver-stage Plasmodium berghei; assay: Liver-stage P. berghei assay; assay type: cell-based, Plasmodium berghei ANKA
Summary of the method: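 Luciferase-expressing P. berghei ANKA sporozoites came from dissected infected Anopheles stephensi mosquitoes. 4000 sporozoites infected 15 000 HepG2 cells per well with test compound in triplicate, 0 to 50 μg/mL, final DMSO 1%. After 2 days at 37 °C, relative parasite load was read by Bright-Glo luminescence. Standard inhibition dose–response fit gave IC50, mean of two independent experiments.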

blood stage = assay: Blood stage assays; assay type: cell-based; conditions: Plasmodium berghei, read-out: IC50 in blood stage assays

Compound | cytotoxicity against HepG2 cells (in words) [1] | activity against B. subtilis (in words) (Bacillus subtilis 3610) | activity against liver-stage Plasmodium berghei (in words) [2] | pIC50 (blood stage)
COc1cccc2c1C(=O)c1ccc3cc(C)cc(O)c3c1C2=O [Compound 5, X-14881 E] | moderate cytotoxicity | showed antibiotic activity | showed antibiotic activity | –
O=C1C(O)=C([C@H]2CC[C@H](c3ccc(Cl)cc3)CC2)C(=O)c2ccccc21 [Atovaquone] | – | – | – | 9.52
COc1cccc2c1C(=O)c1ccc3c(c1C2=O)C(=O)C[C@](C)(O)C3 [Compound 4, 6-deoxy-8-O-methylrabelomycin] | – | showed antibiotic activity | showed antibiotic activity | –

Reference: paper PMC3481556 (Journal of Natural Products, 2012)
